Source: ChEMBL document CHEMBL1165950, “Design and synthesis of new potent anticancer pyrazoles with high FLT3 kinase inhibitory selectivity” (Bioorg Med Chem, 2010)

How the values were obtained:
Type in all cases: functional
[1] = system: SK-MEL-2; experiment: Growth inhibition of human SK-MEL-2 cells after 48 hrs by sulforhodamine B assay; settings: SK-MEL-2, 48 h; for CC50: read-out: LC50 (the source's name)
Summary of the method: (§1)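 NCI 60-cell screen, five-dose mode. Cells grown in RPMI 1640 with 5% FBS and 2 mM L-glutamine and plated at 5000-40,000 cells/well according to doubling time. After 24 h preincubation, a Tz plate was TCA-fixed. Five concentrations (10-fold or 1/2 log dilutions) were applied for 48 h at 37 °C. SRB staining read at 515 nm. IC50 taken from [(Ti-Tz)/(C-Tz)]×100 = 50.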

[2] = Cytotoxicity against human RPMI8266 cells assessed as cell growth at 0.01 uM after 48 hrs by sulforhodamine B assay; settings: read-out: Activity
[3] = system: UACC-62; experiment: Cytotoxicity against human UACC62 cells assessed as cell growth at 1 uM after 48 hrs by sulforhodamine B assay; settings: UACC-62, 48 h, read-out: Activity
[4] = system: SK-OV-3; experiment: Cytotoxicity against human SKOV3 cells assessed as cell growth at 1 uM after 48 hrs by sulforhodamine B assay; settings: SK-OV-3, 48 h, read-out: Activity
[5] = system: UO-31; experiment: Cytotoxicity against human UO31 cells assessed as cell growth at 10 uM; settings: read-out: Activity
Summary of the method: (§2)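 NCI-60 screen: cells grown in RPMI 1640 with 5% FBS and 2 mM L-glutamine, plated at 5000–40,000 cells/well according to doubling time, and preincubated 24 h at 37 °C, 5% CO2. The single 10 µM dose (DMSO stock) was added, then incubated 48 h. Cells were TCA-fixed and stained with 0.4% SRB, read at 515 nm, and growth % calculated against time-zero and control plates.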

[6] = system: SK-MEL-5; experiment: Cytotoxicity against human SK-MEL-5 cells assessed as cell growth at 100 nM after 48 hrs by sulforhodamine B assay; settings: SK-MEL-5, 48 h, read-out: Activity
[7] = system: SK-OV-3; experiment: Cytotoxicity against human SKOV3 cells assessed as cell growth at 100 nM after 48 hrs by sulforhodamine B assay; settings: SK-OV-3, 48 h, read-out: Activity
[8] = system: 786-0; experiment: Growth inhibition of human 786-0 cells after 48 hrs by sulforhodamine B assay; settings: 786-0, 48 h; for CC50: read-out: LC50 (the source's name)
Summary of the method: (§3)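 NCI five-dose SRB assay in RPMI 1640 with 5% FBS and 2 mM L-glutamine. Cells were preincubated 24 h, then exposed 48 h at 37 °C to five concentrations (10-fold or half-log serial dilutions from DMSO stocks). TCA fixation, SRB staining, and absorbance at 515 nm followed. IC50 was taken where [(Ti−Tz)/(C−Tz)]×100 = 50, with Tz as time-zero cell density.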

[9] = system: NCI-H522; experiment: Cytotoxicity against human NCI-H522 cells assessed as cell growth at 10 uM; settings: read-out: Activity; summary of the method: as §2
[10] = system: MOLT-4; experiment: Cytotoxicity against human MOLT4 cells assessed as cell growth at 0.01 uM after 48 hrs by sulforhodamine B assay; settings: MOLT-4, 48 h, read-out: Activity
[11] = Growth inhibition of human Hs 578T cells after 48 hrs by sulforhodamine B assay; settings: for CC50: read-out: LC50 (the source's name); summary of the method: as §1
[12] = system: U-251; experiment: Cytotoxicity against human U251 cells assessed as cell growth at 10 uM; settings: read-out: Activity; summary of the method: as §2
[13] = system: UACC-257; experiment: Cytotoxicity against human UACC257 cells assessed as cell growth at 0.01 uM after 48 hrs by sulforhodamine B assay; settings: UACC-257, 48 h, read-out: Activity
[14] = system: 786-0; experiment: Cytotoxicity against human 786-0 cells assessed as cell growth at 1 uM after 48 hrs by sulforhodamine B assay; settings: 786-0, 48 h, read-out: Activity
Summary of the method: (§4)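 NCI-60 five-dose screen. Cells were grown in RPMI 1640 with 5% FBS and 2 mM L-glutamine, plated at 5000–40,000 cells/well and preincubated for 24 h. Time-zero plates were TCA-fixed. DMSO-solubilized drug was added at five concentrations (10-fold or ½-log serial dilutions) for 48 h at 37 °C, 5% CO2. Cells were TCA-fixed, stained with 0.4% SRB and read at 515 nm. Percent growth used time-zero, control and test absorbances.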

[15] = system: EKVX; experiment: Cytotoxicity against human EKVX cells assessed as cell growth at 100 nM after 48 hrs by sulforhodamine B assay; settings: read-out: Activity
[16] = system: IGROV-1; experiment: Cytotoxicity against human IGROV1 cells assessed as cell growth at 1 uM after 48 hrs by sulforhodamine B assay; settings: IGROV-1, 48 h, read-out: Activity
[17] = Cytotoxicity against human Hs 578T cells assessed as cell growth at 100 nM after 48 hrs by sulforhodamine B assay; settings: read-out: Activity
[18] = system: Malme-3M; experiment: Cytotoxicity against human MALME-3M cells assessed as cell growth at 10 uM after 48 hrs by sulforhodamine B assay; settings: read-out: Activity
[19] = system: DU-145; experiment: Cytotoxicity against human DU145 cells assessed as cell growth at 0.001 uM after 48 hrs by sulforhodamine B assay; settings: DU-145, 48 h, read-out: Activity
[20] = system: T47D; experiment: Cytotoxicity against human T47D cells assessed as cell growth at 10 uM; settings: read-out: Activity; summary of the method: as §2
[21] = system: EKVX; experiment: Cytotoxicity against human EKVX cells assessed as cell growth at 0.01 uM after 48 hrs by sulforhodamine B assay; settings: read-out: Activity
[22] = system: NCI-H460; experiment: Cytotoxicity against human NCI-H460 cells assessed as cell growth at 100 nM after 48 hrs by sulforhodamine B assay; settings: NCI-H460, 48 h, read-out: Activity
[23] = system: COLO 205; experiment: Cytotoxicity against human COLO205 cells assessed as cell growth at 1 uM after 48 hrs by sulforhodamine B assay; settings: COLO 205, 48 h, read-out: Activity; summary of the method: as §4
[24] = system: SW-620; experiment: Growth inhibition of human SW620 cells after 48 hrs by sulforhodamine B assay; settings: SW-620, 48 h; for CC50: read-out: LC50 (the source's name); summary of the method: as §1
[25] = system: SF-268; experiment: Cytotoxicity against human SF268 cells assessed as cell growth at 10 uM; settings: read-out: Activity; summary of the method: as §2
[26] = system: UO-31; experiment: Cytotoxicity against human UO31 cells assessed as cell growth at 1 uM after 48 hrs by sulforhodamine B assay; settings: UO-31, 48 h, read-out: Activity
[27] = system: DU-145; experiment: Growth inhibition of human DU145 cells after 48 hrs by sulforhodamine B assay; settings: DU-145, 48 h; summary of the method: as §3
[28] = system: HL-60(TB); experiment: Cytotoxicity against human HL-60(TB) cells assessed as cell growth at 100 nM after 48 hrs by sulforhodamine B assay; settings: HL-60, 48 h, read-out: Activity
Summary of the method: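 NCI 60-cell panel. Cells are grown in RPMI 1640 with 5% FBS and 2 mM L-glutamine, seeded at 5000–40,000 cells/well according to doubling time, and preincubated 24 h. Time-zero plates are TCA-fixed. Compound from DMSO stock is given at five 10-fold or 1/2-log concentrations for 48 h at 37 °C, 5% CO2. Suspension cells are fixed with 80% TCA (final 16%) and SRB-stained, with absorbance at 515 nm. Percent growth is derived from Tz, control and test readings.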

| SMILES | GI50 [1] [µM] | TGI [1] [µM] | CC50 [1] [µM] | growth at 0.01 µM [2] [%] | growth at 1 µM [3] [%] | growth at 1 µM [4] [%] | growth at 10 µM [5] [%] | growth at 0.1 µM [6] [%] | growth at 0.1 µM [7] [%] | GI50 [8] [µM] | TGI [8] [µM] | CC50 [8] [µM] | growth at 10 µM [9] [%] | growth at 0.01 µM [10] [%] | GI50 [11] [µM] | TGI [11] [µM] | CC50 [11] [µM] | growth at 10 µM [12] [%] | growth at 0.01 µM [13] [%] | growth at 1 µM [14] [%] | other results |
| --- | --- | --- | --- | --- | --- | --- | --- | --- | --- | --- | --- | --- | --- | --- | --- | --- | --- | --- | --- | --- | --- |
| COc1cc(C)cc(-c2c(-c3ccnc(-c4ccc(C(C)=O)cc4)c3)cnn2CC#N)c1 | 5.88 | > 100 | > 100 | 94 | 25 | 19 | 57.4 | 85 | 102 | 3.11 | > 100 | > 100 | 45 | 99 | 1.68 | 5.68 | > 100 | 84.7 | 81 | 10 | growth at 0.1 µM [15]: 91%; growth at 1 µM [16]: 23%; growth at 0.1 µM [17]: 71%; growth at 10 µM [18]: 43%; growth at 0.001 µM [19]: 109%; growth at 10 µM [20]: 45.6%; growth at 0.01 µM [21]: 97%; growth at 0.1 µM [22]: 87%; growth at 1 µM [23]: -78%; GI50 [24]: 2.27 µM; TGI [24]: > 100 µM; CC50 [24]: > 100 µM; growth at 10 µM [25]: 90.5%; growth at 1 µM [26]: 11%; GI50 [27]: 3.42 µM; LC50 [27]: > 100 µM; TGI [27]: > 100 µM; growth at 0.1 µM [28]: 88% |
| COc1cc(C)cc(-c2nn(CC#N)cc2-c2ccc(-c3cccc(C(C)=O)c3)nc2)c1 | 3.73 | 41.3 | > 100 | 93 | 38 | -4 | 33.8 | 65 | 104 | 3.52 | 93 | > 100 | -3.15 | 100 | 1.28 | 3.87 | 31.2 | 11.8 | 85 | 15 | growth at 0.1 µM [15]: 89%; growth at 1 µM [16]: 1%; growth at 0.1 µM [17]: 61%; growth at 10 µM [18]: -1%; growth at 0.001 µM [19]: 110%; growth at 10 µM [20]: 11.6%; growth at 0.01 µM [21]: 99%; growth at 0.1 µM [22]: 84%; growth at 1 µM [23]: -55%; GI50 [24]: 1.3 µM; TGI [24]: 19.3 µM; CC50 [24]: > 100 µM; growth at 10 µM [25]: 49.3%; growth at 1 µM [26]: 21%; GI50 [27]: 1.98 µM; LC50 [27]: > 100 µM; TGI [27]: 4.95 µM; growth at 0.1 µM [28]: 66% |
| Cc1cc(O)cc(-c2nn(CC#N)cc2-c2ccnc(-c3ccc(Oc4ccccc4)cc3)c2)c1 | 3.44 | 11.7 | 44.2 | 100 | 33 | 63 | 46.9 | 94 | 101 | 2.14 | 5.38 | 18.9 | 36 | 93 | 2.02 | 6.08 | > 100 | 47.5 | 80 | -34 | growth at 0.1 µM [15]: 77%; growth at 1 µM [16]: -64%; growth at 0.1 µM [17]: 82%; growth at 10 µM [18]: -72%; growth at 0.001 µM [19]: 104%; growth at 10 µM [20]: 14.2%; growth at 0.01 µM [21]: 94%; growth at 0.1 µM [22]: 99%; growth at 1 µM [23]: -94%; GI50 [24]: 1.94 µM; TGI [24]: 4.33 µM; CC50 [24]: 9.63 µM; growth at 10 µM [25]: 71.8%; growth at 1 µM [26]: 19%; GI50 [27]: 2.28 µM; LC50 [27]: 26.1 µM; TGI [27]: 7.18 µM; growth at 0.1 µM [28]: 92% |
